Most compounds without a hit are left out; they make up all but 5.8% or so of the library.
RBBP9 inhibitor = blocks human serine hydrolase RBBP9 | hit rate 0.2% among 220,000 | O75884 | recombinant RBBP9, FP-Rh probe fluorescence polarization | inhibition, % at 7.94 µM;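 active = inhibition above the campaign mean of all tested compounds plus 3 SD, cut at about 14% in these data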;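 also: plate controls were DMSO wells with RBBP9 for no effect and wells lacking RBBP9 protein for full effect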
Target sequence (O75884 whole entry, looked up): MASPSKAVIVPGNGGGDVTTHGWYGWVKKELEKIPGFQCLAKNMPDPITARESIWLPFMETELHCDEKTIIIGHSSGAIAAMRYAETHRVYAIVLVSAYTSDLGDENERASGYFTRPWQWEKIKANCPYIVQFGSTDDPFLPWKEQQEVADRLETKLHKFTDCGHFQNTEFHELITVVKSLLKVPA
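system = RBBP9 protein | input = RBBP9 at 2.5 µM in dispensed solution, before mixing | measured by = fluorescence polarization (mP), excitation 525 nm, emission 598 nm | incubation = enzyme-compound preincubation 30 min, then probe labeling 45 min, 25 °C | buffer or medium = Tris-NaCl-Pluronic buffer, pH 8.0 | compound = single dose 7.94 µM | also added = FP-Rh probe, 375 nM dispensing solution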
ROMK mod = modulators of human ROMK potassium channel; P48048; Tet-inducible ROMK, thallium flux fluorescence; actives lie on both sides; B-score at 10 µM; hit rate 2% among 130,000;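 active = signal ratio slope over the read window, or its plate-corrected B-score, at least 3 SD from the plate mean, either direction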;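 also: B-score of the F/F0 ratio slope over 7 to 12 s after thallium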
WT yeast gro inh = growth inhibition of WT yeast, mitochondrial fusion screen; mitochondrial fusion phenotypic screen, WT strain; inhibition, % at 10 µM; hit rate 2.1% among 190,000; AID 1362; in the data active = inhibition above about 58%; tested in S. cerevisiae
14-3-3 Bad PPI = disrupts binding of bovine 14-3-3 zeta to phospho-Bad peptide | P63103 | TR-FRET 14-3-3zeta/Dy647-pBad peptide displacement, 1 h | inhibition, % at 21.7 µM | hit rate 0.71% among 220,000;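 active = inhibition above about 70%, limit read from the data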;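 also: 0% = full 14-3-3 plus peptide FRET controls and 100% = background without 14-3-3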
Cl transport mod = KCC2 (human) Cl- transport modulation. AID 1456. B-score of Tl+ flux slope (higher = more flux/activation; lower = inhibition) at 10 µM. hit rate 2.2% among 190,000. KCC2 cells, thallium flux FluoZin-2 fluorescence;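 active = thallium flux slope and its plate-corrected score both differing from the plate sample mean at a set confidence after two filtering rounds, in either direction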;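 also: slope of fluorescence scaled to starting intensity during 10 to 20 s after thallium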
NCF1 inh = p47phox (human) inhibition; P14598; AID 1274; hit rate 0.53% among 220,000; inhibition, % at 24.7 µM; p47phox/p22phox peptide binding, fluorescence polarization, 2 h;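 active = inhibition above about 30%, limit read from the data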;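 also: 0% = p47phox with labelled peptide and 100% = labelled peptide alone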
Target sequence (P14598 whole entry, looked up): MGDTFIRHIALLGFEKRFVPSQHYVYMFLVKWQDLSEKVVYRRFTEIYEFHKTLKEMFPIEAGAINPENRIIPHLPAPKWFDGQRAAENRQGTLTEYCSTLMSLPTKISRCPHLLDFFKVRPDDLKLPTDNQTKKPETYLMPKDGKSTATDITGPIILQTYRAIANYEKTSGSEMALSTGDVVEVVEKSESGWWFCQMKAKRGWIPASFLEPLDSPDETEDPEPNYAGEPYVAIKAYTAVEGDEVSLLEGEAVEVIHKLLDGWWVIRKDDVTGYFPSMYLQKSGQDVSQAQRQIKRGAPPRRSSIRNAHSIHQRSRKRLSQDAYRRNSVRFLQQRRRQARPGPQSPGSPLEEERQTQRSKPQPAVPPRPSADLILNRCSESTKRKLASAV
Active calls of the source: *; . = no result given; [ ] = remark or other dose.

SMILES	RBBP9 inhibitor	ROMK mod	WT yeast gro inh	14-3-3 Bad PPI	Cl transport mod	NCF1 inh
CCOc1cc(S(=O)(=O)NCc2ccccc2)ccc1Br	-1	0.42	3	2	0.019	-20
FC(F)(F)c1cc(-c2ccccc2)nc(NC2CCCC2)n1	-8	-0.59	86*	-15	0.89	-21
CC(C)(C)C1CCc2[nH]c3ccccc3c(=O)c2C1 (stereo unspecified)	-10	0.094	82*	9	.	-8
CC(C)(C)[C@H]1C=C(C(=O)N2CCN(Cc3ccccc3)CC2)O[C@@H](OCc2ccc(CO)cc2)C1	-2	.	72*	11	-1.2	.
CC(C)c1ccccc1NC(=S)NC1CCCCC1	-7	.	71*	-11	-0.37	2
Cc1ccsc1C1CC(=O)OC2=C1C(=O)CC(C)(C)C2 (stereo unspecified)	-3	0.037	-1	5	0.067	1
Cc1c(OCc2ccc(C(=O)O)o2)ccc2c3c(c(=O)oc12)CCC3	-9	.	3	47	-1.4	1
COC(=O)/C(=N\Nc1ccc(Cl)cc1)Sc1nnc(-c2ccc(OC)cc2)n1C	-8	.	-22	4	-1.1	-6
O=S(=O)(N/N=C1/CCCc2ccccc21)c1ccc(Br)cc1	-6	-3.7*	38	1	1.7	-9
C=CCc1cc(C)ccc1OCC(O)CN1CCN(c2ccccc2)CC1 (stereo unspecified)	-6	-1.4	31	70*	-0.33	-4
Oc1ccc(N2CCN(C(=S)NCCc3ccccc3)CC2)cc1	1	.	8	-12	.	95*
O=S(=O)(c1ccc(F)cc1)N1CN(Cc2ccco2)c2nc3ccccc3nc21	-1	-1.2	63*	12	-0.28	-63
O=C1c2ccccc2C(=O)N1CCCCSc1nnc2ccccn12	1	.	-3	1	0.11	133*
CCSC1=NC(C)(C)C=C(/C=C/c2ccc(Cl)cc2Cl)N1	-5	-0.45	60*	-8	-0.072	-37
C=CCN1c2ccccc2[C@]23C[C@@H](C(=O)OC)N(C(=O)c4cccs4)C2=NC(C(=O)OC)=C(C(=O)OC)[C@H]13	.	.	.	-1	-0.34	-2
CCN(CC)c1ccc(C(=S)NCc2ccccc2)cc1	0	.	67*	-12	0.36	-5
CCCCCCCCOC(=O)c1nc(Cl)c(Cl)c(N)c1Cl	-3	.	69*	-3	0.45	-3
CC(=O)c1cccc(NC(=S)NC(=O)c2cccc(Cl)c2)c1	-8	0.45	29	-20	16*	3
O=C(Nc1cccc([N+](=O)[O-])c1)C1C2CC/C=C\CCC21 (stereo unspecified)	-7	.	.	-3	-0.072	138*
CCOC(=O)c1c(C)oc2c1c(C(c1cccnc1)N1CCOCC1)c(O)c1ccccc12 (stereo unspecified)	-7	-0.051	62*	17	.	2
Cn1c(-c2sc3cc(C(F)(F)F)cnc3c2-c2ccccn2)n[nH]c1=S	-7	0.048	8	-7	0.21	-8
CCOCCOC(=O)c1cccc(NC(=O)OCC)c1	-1	.	.	10	0.84	3
COc1ccc(C(=O)C(c2ccccc2)N2CCOCC2)cc1 (stereo unspecified)	-3	-0.17	12	71*	.	3
CC1=CC(=C2C(=O)c3ccccc3C2=O)C=C(C)O1	-12	.	10	-104	-0.16	69*
CCOC(=O)N1CCN(C(=O)COc2cccc3c2CCN(Cc2ccccc2C)C3=O)CC1	0	.	23	4	-0.11	-8
SMILES	RBBP9 inhibitor	ROMK mod	WT yeast gro inh	14-3-3 Bad PPI	Cl transport mod	NCF1 inh
c1ccc2c(c1)oc1c(Nc3ccc4c(c3)OCO4)ncnc12	-10	.	-4	51	.	-3
CC(C)C(Nc1ncnc2c1oc1ccccc12)C(=O)O (stereo unspecified)	0	.	6	-7	.	-4
O=C(COc1ccccc1C(=O)NCc1ccccn1)Nc1ccc(Br)cc1	-6	-0.93	12	-4	-1.5	-9
Cc1c(C(=O)Nc2ccc(Oc3ccccc3)cc2)sc2nc3n(c(=O)c12)CCC3	-22	.	61*	-2	-0.23	-18
O=C(Nc1ccccc1)Nc1cc(OCC(F)(F)F)cc(OCC(F)(F)F)c1	-103	.	86*	28	0.78	-21
O=C(N/N=C/c1ccccc1)c1n[nH]c2c1CCCC2	-4	0.014	-20	-14	-0.03	-11
Cc1cc2nc(CCN(C(=S)NCC(C)C)C3CCCC3)[nH]c2cc1C	-2	.	.	-10	-5.6*	-8
O=C(Nc1ccc(F)cc1)OCCOc1ccc(Br)cc1	-8	.	.	7	.	3
CN(CCc1ccccn1)C(=O)CCC1CCCN(C(=O)c2n[nH]c3c2CCCC3)C1 (stereo unspecified)	-3	0.065	-18	0	-0.26	-1
CCOC(=O)[C@H]1NN=C(C(=O)OC)[C@@H]1c1ccccc1	-4	-0.4	-1	-7	-0.033	-1
Cc1ccc(-n2c(CSc3nc(C)cc(C)n3)nnc2SCC(=O)Nc2nccs2)cc1	-5	.	.	-3	-0.073	36*
CCOC(=O)c1cccc2c1-c1ccccc1/C2=N/O	-20	0.088	73*	3	-0.11	-6
COc1ccc(OCC(O)Cn2cnc(-c3ccc(Br)cc3)c2)cc1 (stereo unspecified)	-7	-1.5	-14	4	0.45	-2
CCOC(=O)Cc1csc(NC(=O)Nc2ccc(F)cc2)n1	-7	.	.	4	0.79	3
CCS(=O)(=O)c1ccc(Sc2nncn2C)c([N+](=O)[O-])c1	5	.	-3	-3	1.1	124*
C#CCOCCOCCOCCNc1nc(N2CCN(C(=O)[C@H](C)n3cc(CCCN=C(N)N)nn3)CC2)nc(N2CCN(C(=O)[C@H](Cc3ccc(O)cc3)n3cc(CCO)nn3)CC2)n1	-5	0.14	0	78*	0.38	13
Cc1ccc(-c2cc(C(=O)N3CCCc4ccccc43)no2)cc1	-6	-0.48	64*	-7	-1.6	-8
OC(COc1ccc2ccccc2c1Br)Cn1cnc(-c2ccccc2)c1 (stereo unspecified)	-2	0.11	88*	2	1.1	-10
Cc1ccc(S(=O)(=O)Nc2cc(C)c(O)cc2C)cc1	-6	-1.1	-2	-1	-0.073	0
CCOC(=O)c1ccc(NC(=O)NCc2ccc(OC)cc2)cc1	-4	0.98	5	79*	-0.23	-7
CC12CCC(C/C1=N/O)C2(C)CBr (stereo unspecified)	-6	0.35	.	0	0.45	-5
CCOc1ccccc1NC(=O)c1c(Br)cnn1C	0	-0.32	16	5	0.21	38*
CCOC(=O)c1c(CN2CCOCC2)n(-c2ccccc2)c2cc(Br)c(O)cc12	3	.	15	58	-0.28	-5
C/C(=C\C(=O)c1ccc(Br)cc1)Nc1ccc(Cl)cc1	-5	-0.38	7	1	-0.084	-8
Cc1ccc(-c2cc(C(=O)Nc3sc4c(c3C(=O)NCc3ccco3)CCC4)[nH]n2)c(O)c1	-5	.	8	29	-0.54	-9
Cc1nc2sc(C(=O)Nc3ccccc3Cc3ccccc3)c(C)c2c(=O)[nH]1	-10	.	.	5	-1.1	3
Cc1ccc(C(O)(COC(=O)C(C)C)COC(=O)C(C)C)c(O)c1	-7	.	0	49	-0.14	1
CCOc1ncccc1C(=O)Nc1ccc(F)c(Cl)c1	-1	-1.3	35	-1	0.13	-4

Bioassay records (PubChem)
